Compound activity: PubChem, several laboratories
CAL PDZ FP-1 – CAL PDZ (human) peptide binding inhibition; 300,000 tested, 0.92% active; AID 602252; Q9HD26; inhibition, % at 24.9 µM; purified CAL PDZ, TMR-peptide fluorescence polarization, 1 h;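 active means mean inhibition of at least 30% with at least half of replicates also reaching 30%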;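 further: 0% = DMSO neutral control and 100% = excess unlabeled competitor peptide PRC23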
SR-BI DiI-HDL act – enhances SR-BI lipid uptake from DiI-HDL. 320,000 tested, 0.096% active. CHO ldlA[mSR-BI] cells, DiI-HDL uptake fluorescence, 3 h; 100 = double the neutral-control signal. activation, % at 12.5 µM;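 active means mean replicate activation of at least 60% and every replicate at or above 60%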;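 further: 0% = median plate neutral-control signal and 100% = twice that signal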
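system = CHO ldlA[mSR-BI] cells, LDL receptor-null, SR-BI overexpressing | medium = Ham's F12 with 0.5% BSA, HEPES 25 mM, pH 7.4 | probe or stimulus = DiI-HDL 10 µg/mL | compound dosing = single-point compound dose | incubation = compound exposure 3 h, 37 °C | technique = DiI fluorescence, bottom read | read-out = cell-associated DiI fluorescence as measure of HDL uptake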
ATG4B inh – ATG4B (human) cysteine protease inhibition; ATG4B cleavage of LC3-PLA2, NBD-HPC fluorescence, 1 h; inhibition, % at 8.33 µM; 340,000 tested, 0.51% active; in the data active means inhibition above about 40%
SR-BI HDL uptake – blocks mouse SR-BI lipid uptake from DiI-HDL. Q61009. ldlA[mSR-BI] CHO cells, DiI-HDL uptake fluorescence, 3 h. inhibition, % at 12.5 µM. 320,000 tested, 0.96% active;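 active means mean replicate inhibition of at least 70% and a set share of replicates each scoring 70 or more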;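 further: 0% = median of neutral control wells and 100% = median of positive control wells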
Target sequence (Q61009 whole entry, looked up): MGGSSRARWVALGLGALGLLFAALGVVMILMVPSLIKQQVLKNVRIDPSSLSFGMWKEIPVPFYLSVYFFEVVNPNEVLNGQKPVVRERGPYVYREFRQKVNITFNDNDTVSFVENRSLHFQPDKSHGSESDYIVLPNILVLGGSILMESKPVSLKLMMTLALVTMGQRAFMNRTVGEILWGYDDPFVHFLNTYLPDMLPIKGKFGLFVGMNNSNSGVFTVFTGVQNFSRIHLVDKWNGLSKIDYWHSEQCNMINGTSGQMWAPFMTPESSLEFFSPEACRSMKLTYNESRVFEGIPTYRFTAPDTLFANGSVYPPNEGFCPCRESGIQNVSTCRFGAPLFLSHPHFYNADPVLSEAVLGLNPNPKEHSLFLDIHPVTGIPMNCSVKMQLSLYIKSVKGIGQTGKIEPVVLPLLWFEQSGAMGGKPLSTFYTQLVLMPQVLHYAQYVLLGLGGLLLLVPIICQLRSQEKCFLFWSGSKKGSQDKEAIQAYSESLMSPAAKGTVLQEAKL
CAL PDZ FP-2 – human CAL PDZ-peptide interaction inhibition | inhibition, % at 20 µM | 330,000 tested, 0.02% active | purified CAL PDZ, TMR-peptide fluorescence polarization, 1 h | Q9HD26;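 active means highest replicate inhibition of at least 40%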;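 further: plate controls were DMSO neutral control wells for no effect and unlabeled competitor peptide control wells for full effect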
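System: tagged CAL PDZ domain. Schedule: 1 h room-temperature incubation prior to read. Signal: fluorescence polarization (mP). Measure: percent inhibition from loss of millipolarization.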
* = called active by the depositor; nt = no result given. Sampled rows, rich in hits. Any-hit rate of the full collection: about 2.3%.

SMILES	CAL PDZ FP-1	SR-BI DiI-HDL act	ATG4B inh	SR-BI HDL uptake	CAL PDZ FP-2
CCOc1ccccc1NC(=O)C1CCCN1S(=O)(=O)c1ccccc1C(F)(F)F (stereo not given)	42.1*	-5.6	-1.8	5.6	-0.4
COc1ccc(/C=C(\NC(=O)c2ccc(C)cc2)C(=O)NCCCn2ccnc2)cc1OC	-2.6	11.5	-8.0	-11.5	-1.4
CCOC(=O)COc1coc(CN2CCN(c3ccc(F)cc3)CC2)cc1=O	40.9*	4.4	-3.2	-4.4	-0.8
COc1cc(C(=O)Nc2cccc(NC(=O)c3ccccc3)c2)cc(OC)c1OC	-4.2	nt	3.1	nt	-2.5
CCN(CC)S(=O)(=O)c1ccc(OC)c(NC(=O)c2cc(=O)[nH]c3ccccc23)c1	0.8	4.8	1.2	-4.8	-0.8
CCN1C(=C(C#N)C#N)C=Cc2cc(C)ccc21	4.2	-21.1	-5.5	21.1	0.4
CCn1c(C(=O)NCc2cccnc2)cc2sc(Cl)cc21	nt	418.3*	-6.0	-418.3	-2.7
Cc1nc(NC(=O)c2ccccc2)sc1-c1csc(N)n1	-3.3	nt	-4.4	23.2	0.3
Cc1cccc(CCNS(=O)(=O)c2ccc3c(c2)CCN3C(=O)CCC(=O)O)c1	2.2	3.1	3.0	-3.1	-1.6
CC(Nc1nc(-c2cccc(Br)c2)cs1)c1nc2cc(Cl)c(N3CCCCC3)cc2n1CCOCCO (stereo not given)	-2.8	-75.4	-9.5	75.4*	0.8
O=C(CC(c1ccccc1)C1CCCCC1=O)c1ccccc1 (stereo not given)	32.3*	3.4	0.8	-3.4	0.0
CCOC(=O)C1CCCN(c2nc(C)nc3c2oc2ccccc23)C1 (stereo not given)	-4.7	0.2	5.1	-0.2	nt
NS(=O)(=O)c1ccc(NC(=O)c2cccc(Cl)c2)cc1	39.3*	5.4	0.5	-5.4	-1.0
CCOC(=O)/C=C/C(=O)Nc1ccc(S(=O)(=O)Nc2nccs2)cc1	-0.3	-72.5	2.7	72.5*	-2.4
CCOc1cccc(N2CCN(CCNC(=O)Nc3ccc(C)cc3)CC2)c1C	37.1*	-23.8	-7.6	23.8	0.2
C=CCNC(=S)N/N=C/c1ccc(-c2cc(Cl)ccc2Cl)o1	-3.2	-15.6	-4.1	15.6	0.3
COc1ccccc1-c1nc(S(=O)(=O)c2ccccc2)c(N2CCCCC2)o1	-2.2	8.7	9.0	-8.7	-0.4
Cc1ccccc1C(=O)OCC(=O)NCC1COc2ccccc2O1 (stereo not given)	-2.9	0.1	-5.4	-0.1	-1.6
Oc1c(Br)cc(C=Nc2ccc3nc(-c4ccccc4)[nH]c3c2)c(O)c1Br	-5.5	-23.4	21.2	23.5	-0.4
O=C(CCC(=O)N1CCCC1)Nc1ccc(Cl)c(Cl)c1	-0.4	18.4	1.1	-18.4	-2.5
N#Cc1c(-c2cccs2)nc(SCc2ccc(Cl)cc2)[nH]c1=O	-7.1	0.7	48.7*	-0.7	nt
COc1ccc2nc(SCC(=O)C(C)(C)C)[nH]c2c1	-5.0	-17.7	-9.1	17.7	-0.9
Cc1ccc(OCCC(=O)N(CC(=O)Nc2ccccc2C(F)(F)F)Cc2ccco2)cc1	40.0*	-12.5	-1.1	12.5	-2.3
COc1ccc(NS(=O)(=O)c2cccc(C(=O)N/N=C/c3ccccc3OC)c2)cc1	-3.9	-82.3	-14.1	82.3*	-3.6
COc1ccc(NC(=O)CNc2cccc(C#N)c2)cc1Cl	-2.2	-26.8	-13.1	26.8	-1.7
SMILES	CAL PDZ FP-1	SR-BI DiI-HDL act	ATG4B inh	SR-BI HDL uptake	CAL PDZ FP-2
COc1ccc(S(=O)(=O)N(C)C(C)CCc2ccco2)cc1 (stereo not given)	-1.8	-5.3	16.3	5.3	-1.4
CC1CCc2nc(NC(=O)c3cc(C(C)(C)C)nn3C)sc2C1 (stereo not given)	1.1	nt	-7.7	nt	-3.1
O=C(COC(=O)COc1ccc(Br)cc1)NCC1CCCO1 (stereo not given)	90.7*	14.0	-10.1	-14.0	0.0
Cc1nc(Nc2ccc(C(=O)O)cc2)sc1-c1ccccc1	55.9*	7.7	-0.1	-7.7	-0.3
O=C(NC1CCCCC1)C(=S)NCCc1ccccc1	42.9*	0.7	-0.7	-0.7	-1.7
CCOC(=O)c1sc(/N=C/c2ccc(O)cc2O)cc1C	0.0	-7.6	-8.2	7.6	-2.6
COc1ccc(CN2C[C@H]3CCCN3c3cc(Br)ccc3S2(=O)=O)cc1	-1.1	-21.9	-2.1	21.9	-1.1
Cc1cc(C)n2nc(SCC(=O)N3CC(C)CC(C)C3)nc2n1 (stereo not given)	-3.6	3.0	-4.6	-3.0	-0.2
COc1ccc2nc(NC(=O)C3CC(=O)N(c4ccc5c(c4)OCCO5)C3)sc2c1 (stereo not given)	-4.5	-23.7	-22.8	23.7	-4.0
COc1ccc(N(CC(=O)N2CCN(Cc3ccccc3)CC2)S(C)(=O)=O)cc1Cl	-3.1	5.6	-3.6	-5.6	-1.4
CN(CC(=O)Nc1ccc(OC(F)(F)F)cc1)C(=O)c1ccccc1SCC(=O)N1CCCC1	-0.6	-24.4	-8.0	24.4	-1.2
CC(C)n1c(CN2CCN(C(=O)c3ccco3)CC2)nc2c1c(=O)n(C)c(=O)n2C	-5.5	13.1	-6.6	-13.1	-2.3
O=C(Nc1ccccc1C(=O)Nc1ccc(F)cc1)c1ccco1	-0.8	-74.8	-6.6	74.8*	-1.4
O=C(N/N=C/c1cn(-c2ccccc2)nc1-c1cccnc1)c1ccc(F)cc1	1.4	-59.1	-11.9	59.1	-2.9
O=C(Nc1ccc(N2CCCC2)cc1)c1ccc(Br)cc1	-7.4	-75.8	1.8	75.8*	-0.3
CCCC(C)NC(=O)CSc1nnc(-c2c[nH]c3ccccc23)o1 (stereo not given)	46.4*	8.7	-15.7	-8.7	-2.4
Cc1ccc(Nc2nc(N)nc(CSc3nccn3C)n2)c(C)c1	38.3*	-8.0	2.5	8.0	-1.4
CCOC(=O)c1ccc(-c2c(-c3ccccc3OC)oc3ccccc23)cc1F	6.1	-28.4	-1.9	28.4	-1.7
C=CCC(C#Cc1ccccc1)N(C)C (stereo not given)	86.6*	22.0	3.9	-22.0	-1.2
